Measurements as given in ChEMBL document CHEMBL1142933, “Rational design of novel, potent small molecule pan-selectin antagonists” (J Med Chem, 2007).
pIC50: −log10 of the molar value.

Assays:
E-selectin = molecular target: T1, E-selectin (Homo sapiens, UniProt P16581); assay: Inhibition of human E-selectin after 2 hrs
T1 sequence (P16581 whole entry): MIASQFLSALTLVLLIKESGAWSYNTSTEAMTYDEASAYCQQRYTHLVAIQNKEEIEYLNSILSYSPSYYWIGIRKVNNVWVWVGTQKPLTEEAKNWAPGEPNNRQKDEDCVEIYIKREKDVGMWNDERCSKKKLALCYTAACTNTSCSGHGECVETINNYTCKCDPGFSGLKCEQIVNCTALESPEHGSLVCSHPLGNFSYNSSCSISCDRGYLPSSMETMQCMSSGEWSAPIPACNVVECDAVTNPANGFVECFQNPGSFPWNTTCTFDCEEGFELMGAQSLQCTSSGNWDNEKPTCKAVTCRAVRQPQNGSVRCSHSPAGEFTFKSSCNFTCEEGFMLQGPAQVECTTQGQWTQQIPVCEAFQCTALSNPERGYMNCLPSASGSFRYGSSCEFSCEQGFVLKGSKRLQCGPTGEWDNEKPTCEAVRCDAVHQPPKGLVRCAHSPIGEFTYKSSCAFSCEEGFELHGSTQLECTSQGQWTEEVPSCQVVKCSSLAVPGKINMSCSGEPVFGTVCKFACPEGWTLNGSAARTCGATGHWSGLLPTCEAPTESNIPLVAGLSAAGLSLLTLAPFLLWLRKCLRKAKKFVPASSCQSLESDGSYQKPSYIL
Summary of the method: (§1)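 Biotinylated sLeX-tyrosine sulfate polyacrylamide complexed with streptavidin-peroxidase added with compound at varying concentrations (HEPES pH 7.4, 1 mM CaCl2, 1% DMSO), 2 h 37 °C. TMB read-out, OD 450 vs 620 nm.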

L-selectin = molecular target: T2, L-selectin (Homo sapiens, UniProt P14151); assay: Inhibition of human L-selectin after 2 hrs; summary of the method: as §1
T2 sequence (P14151 whole entry): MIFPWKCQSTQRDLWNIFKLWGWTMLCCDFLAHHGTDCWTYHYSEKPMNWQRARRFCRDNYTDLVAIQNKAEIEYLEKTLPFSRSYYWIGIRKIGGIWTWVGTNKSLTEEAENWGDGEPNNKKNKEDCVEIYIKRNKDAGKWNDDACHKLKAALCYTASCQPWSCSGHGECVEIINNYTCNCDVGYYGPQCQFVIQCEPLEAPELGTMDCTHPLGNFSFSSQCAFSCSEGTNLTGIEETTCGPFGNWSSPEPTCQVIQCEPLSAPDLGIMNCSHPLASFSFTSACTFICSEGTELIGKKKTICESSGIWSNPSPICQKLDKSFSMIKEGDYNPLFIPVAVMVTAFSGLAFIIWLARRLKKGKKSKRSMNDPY

P-selectin = molecular target: T3, P-selectin (Homo sapiens, UniProt P16109); assay: Inhibition of human P-selectin after 2 hrs; summary of the method: as §1
T3 sequence (P16109 whole entry): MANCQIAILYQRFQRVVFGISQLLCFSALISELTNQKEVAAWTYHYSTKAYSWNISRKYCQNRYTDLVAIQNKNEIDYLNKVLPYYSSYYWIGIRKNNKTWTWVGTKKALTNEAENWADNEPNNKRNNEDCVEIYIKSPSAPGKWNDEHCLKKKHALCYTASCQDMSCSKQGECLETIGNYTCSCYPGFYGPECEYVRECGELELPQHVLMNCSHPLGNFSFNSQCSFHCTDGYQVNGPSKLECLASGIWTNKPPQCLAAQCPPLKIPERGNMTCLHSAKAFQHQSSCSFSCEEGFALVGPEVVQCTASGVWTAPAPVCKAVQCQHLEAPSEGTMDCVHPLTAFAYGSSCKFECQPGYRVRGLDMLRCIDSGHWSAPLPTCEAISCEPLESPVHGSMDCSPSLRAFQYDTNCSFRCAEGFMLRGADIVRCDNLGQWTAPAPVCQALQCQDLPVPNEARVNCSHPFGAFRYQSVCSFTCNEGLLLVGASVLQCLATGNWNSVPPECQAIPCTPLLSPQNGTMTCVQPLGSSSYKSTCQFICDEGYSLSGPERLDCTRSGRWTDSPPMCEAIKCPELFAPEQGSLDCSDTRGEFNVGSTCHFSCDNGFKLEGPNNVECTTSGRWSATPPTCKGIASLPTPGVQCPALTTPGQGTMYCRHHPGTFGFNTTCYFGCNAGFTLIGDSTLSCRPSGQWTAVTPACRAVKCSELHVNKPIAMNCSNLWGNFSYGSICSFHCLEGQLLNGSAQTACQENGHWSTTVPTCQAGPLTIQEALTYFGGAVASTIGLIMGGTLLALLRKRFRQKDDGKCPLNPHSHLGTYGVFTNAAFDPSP

HL-60 [1] = assay: Inhibition of attachment of HL60 cells to P-selectin at 109 uM after 5 mins; format: functional; details: Homo sapiens, HL-60, 5 min
Summary of the method: (§2)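 Dishes coated with E- or P-selectin/Fc chimera, blocked with BSA, mounted in a parallel flow chamber run recirculating; HL-60 cells at 2.4 million/mL final. Mean inhibition as % of vehicle control from mean cells/field of at least two independent experiments.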

HL-60 [2] = assay: Inhibition of attachment of HL60 cells to E-selectin at 109 uM after 5 mins; format: functional; details: Homo sapiens, HL-60, 5 min
Summary of the method: as §2, with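 “final. Cells attached after 5 min continuous flow at calculated shear 1 dyn/cm², with 109 µM compound or DMSO vehicle, counted in five low power fields.” for “final.”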

| pIC50 (E-selectin) | pIC50 (L-selectin) | pIC50 (P-selectin) | SMILES | inhibition at 109 µM (HL-60 [1]) [%] | inhibition at 109 µM (HL-60 [2]) [%] |
| --- | --- | --- | --- | --- | --- |
| 5.51 | 5.24 | 5.47 | O=C(CCc1cc(O)c(O)c(O)c1)N[C@H]1CC[C@H](C(=O)O)CC1 | – | – |
| 4.38 | 4.87 | 4.99 | O=C(O)Cc1ccc(-c2ccccc2NC(=O)CCc2cc(O)c(O)c(O)c2)s1 | 11 | 35 |
| – | – | – | O=C(O)Cc1cccc(-c2ccccc2NC(=O)Cc2cc(O)c(O)c(O)c2)c1 | 22 | 18 |
| 4.28 | 3.98 | 4.27 | O=C(O)Cc1ccc(-c2ccccc2NC(=O)CCCc2cc(O)c(O)c(O)c2)s1 | – | – |
| 4.24 | 5.37 | 5.47 | O=C(O)Cc1ccc(-c2ccccc2NC(=O)/C=C/c2ccc(O)c(O)c2O)s1 | 56 | – |
| < 3.30 | – | – | O=C(O)Cc1ccc(-c2ccccc2NC(=O)Cc2ccc(O)c(O)c2O)s1 | – | 26 |
| – | 5.38 | 5.54 | Cc1ccc(C(=O)O)cc1NC(=O)CCc1cc(O)c(O)c(O)c1 | – | – |
| – | – | – | O=C(CCc1cc(O)c(O)c(O)c1)NCc1ccc(C(=O)O)cc1 | 21 | 21 |
| – | – | – | O=C(Cc1cc(O)c(O)c(O)c1)NCc1ccc(C(=O)O)cc1 | 20 | 16 |
| 3.94 | 3.61 | 3.67 | O=C(O)Cc1ccc(-c2ccccc2NC(=O)c2ccccc2-c2cc(O)c(O)c(O)c2)s1 | 25 | – |
| 4.73 | 4.33 | 4.71 | O=C(CCc1cc(O)c(O)c(O)c1)Nc1cccc(C(=O)O)c1 | – | – |
| < 3.30 | 3.81 | 4.24 | O=C(O)Cc1cccc(-c2ccccc2NC(=O)CCCNC(=O)c2cc(O)c(O)c(O)c2)c1 | – | 29 |
| 3.87 | < 2.40 | < 2.40 | CC(=O)N[C@H]1[C@H]([C@H](O)[C@H](O)CO)O[C@@](O[C@H]2[C@@H](O)[C@@H](CO)O[C@@H](O[C@@H]([C@H](O[C@@H]3O[C@@H](C)[C@@H](O)[C@@H](O)[C@@H]3O)[C@H](C=O)NC(C)=O)[C@H](O)CO)[C@@H]2O)(C(=O)O)C[C@@H]1O [SIALYL LEWIS X] | – | 32 |
| – | < 3.30 | < 3.30 | Cc1c(NC(=O)Cc2cc(O)c(O)c(O)c2)cccc1C(=O)O | – | 19 |
| – | – | – | O=C(O)Cc1ccc(-c2ccccc2NC(=O)c2cccc(-c3ccc(O)c(O)c3O)c2)s1 | 55 | 61 |
| – | < 3.30 | – | O=C(O)Cc1cccc(-c2cc(CCCCCCc3ccc(O[C@H]4O[C@H](CO)[C@@H](O)[C@H](O)[C@@H]4O)c(-c4cccc(CC(=O)O)c4)c3)ccc2O[C@H]2O[C@H](CO)[C@@H](O)[C@H](O)[C@@H]2O)c1 [BIMOSIAMOSE] | 50 | 28 |
| – | – | – | O=C(O)Cc1cccc(NC(=O)CCc2cc(O)c(O)c(O)c2)c1 | – | 19 |
| – | < 3.30 | – | O=C(O)Cc1cccc(NC(=O)Cc2cc(O)c(O)c(O)c2)c1 | – | 27 |
| < 3.30 | < 3.30 | < 3.30 | O=C(O)Cc1cccc(-c2ccccc2O[C@H]2O[C@H](CO)[C@@H](O)[C@H](O)[C@@H]2O)c1 | – | 34 |
| < 3.30 | 4.82 | – | O=C(O)c1ccc(O)c(O)c1O | – | – |
| 4.50 | 4.41 | 4.50 | Cc1cc(O)c(O)c(O)c1 | – | – |
| < 3.30 | 5.01 | 5.44 | O=C(O)Cc1ccc(-c2ccccc2NC(=O)Cc2cccc(-c3ccc(O)c(O)c3O)c2)s1 | 58 | – |
| < 3.30 | 4.07 | 4.54 | O=C(O)Cc1ccc(-c2ccccc2NC(=O)CCc2ccc(O)c(O)c2O)s1 | – | – |

| SMILES | pIC50 (E-selectin) | pIC50 (L-selectin) | pIC50 (P-selectin) | inhibition at 109 µM (HL-60 [1]) [%] | inhibition at 109 µM (HL-60 [2]) [%] |
| --- | --- | --- | --- | --- | --- |
| O=C(O)c1cc(O)c(O)c(O)c1 [GALLIC ACID] | < 3.30 | 4.56 | 4.72 | – | – |
